TAAR1 agonist: human TAAR1 agonism; 360,000 compounds, 0.99% hits; Q96RJ0; activation, % at 3 µM; CHO RD-HGA16 TAAR1, Fluo-8 calcium fluorescence; vehicle wells 0%, saturating PEA agonist 100%;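 active means activation above the mean activation of all test compounds in the run plus 3 SD, cut at about 38% in these data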
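Test system: RD-HGA16 (CHO) cells co-expressing Gα16 and hTAAR1 / Benchmarks: DMSO vehicle as 0%, PEA at EC100 as 100% / Repeats: no replicates (n 1) / Measure: % activation from peak over basal fluorescence ratio, DMSO-to-PEA scaled / Timing: 17-24 h plating, Fluo-8 75 min 37 °C, 30 min RT / Technique: kinetic Fluo-8 calcium fluorescence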
TAAR1 antag: human TAAR1 antagonism. Q96RJ0. CHO RD-HGA16 TAAR1, Fluo-8 calcium fluorescence, antagonist. inhibition, % at 3 µM. 360,000 compounds, 1.5% hits. AID 624466;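 active means inhibition above a per-plate cutoff, the mean inhibition of test compounds on that plate plus 3 SD, cut at about 49% in these data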;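 further: 0% = DMSO plus EC80 beta-PEA response and 100% = DMSO alone without agonist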
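System: RD-HGA16 CHO cells with stable hTAAR1 and Gα16 | Probe or stimulus: EC80 β-phenethylamine stimulus | Dosing: 3 µM, single point | Times: Dye loading 75 min at 37 °C, then 30 min room temperature | Measured by: Fluo-8 calcium-sensitive fluorescence | Read-out basis: % inhibition of agonist calcium response | Replicates: n of 1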
OX1R antag-1: human HCRTR1 antagonism | O43613 | CHO/OX1R cells, Fluo-8 calcium fluorescence, orexin A | inhibition, % at 5 µM | 330,000 compounds, 0.43% hits;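 active means inhibition above its plate's threshold, mean inhibition of all tested compounds on the plate plus 3 SD, cut at about 37% in these data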;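 further: 0% = orexin A challenge wells and 100% = SB-334867-A antagonist wells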
Target sequence (O43613 whole entry, looked up): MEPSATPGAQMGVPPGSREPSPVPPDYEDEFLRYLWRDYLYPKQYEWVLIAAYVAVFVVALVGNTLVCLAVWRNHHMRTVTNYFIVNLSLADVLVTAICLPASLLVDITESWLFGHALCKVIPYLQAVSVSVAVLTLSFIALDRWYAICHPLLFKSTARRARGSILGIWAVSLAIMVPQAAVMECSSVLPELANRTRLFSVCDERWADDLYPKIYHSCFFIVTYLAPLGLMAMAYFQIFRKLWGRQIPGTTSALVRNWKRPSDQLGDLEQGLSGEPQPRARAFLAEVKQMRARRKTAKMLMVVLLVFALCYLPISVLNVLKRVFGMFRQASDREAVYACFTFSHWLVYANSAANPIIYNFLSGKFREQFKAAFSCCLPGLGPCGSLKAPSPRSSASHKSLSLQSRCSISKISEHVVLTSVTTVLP
GPR7 antagonist: antagonists of human GPR7 (neuropeptides B/W receptor 1); P48145; GPR7-expressing cells, fluorescence antagonist assay; inhibition, % at 4.4 µM; 290,000 compounds, 1.1% hits; AID 1861; in the data active means inhibition above about 16%, passing the limit was not always enough;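 further: cells stimulated with the agonist NPW; 0% = agonist with vehicle and 100% = vehicle without agonist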
Target sequence (P48145 whole entry, looked up): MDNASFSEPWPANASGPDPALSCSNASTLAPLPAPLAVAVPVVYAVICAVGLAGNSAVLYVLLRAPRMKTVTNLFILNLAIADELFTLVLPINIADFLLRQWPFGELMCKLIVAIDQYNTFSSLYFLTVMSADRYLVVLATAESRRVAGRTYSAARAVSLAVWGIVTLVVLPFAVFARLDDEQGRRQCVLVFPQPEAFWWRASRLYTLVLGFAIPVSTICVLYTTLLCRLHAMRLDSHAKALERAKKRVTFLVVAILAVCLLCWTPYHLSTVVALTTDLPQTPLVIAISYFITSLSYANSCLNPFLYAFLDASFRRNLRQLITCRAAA
CHO parental Ca: signal in parental CHO cells, OX1R antagonist counter-screen; parental CHO-K1, ATP-induced calcium, Fluo-8 fluorescence; inhibition, % at 5.6 µM; 330,000 compounds, 0.63% hits; AID 463079;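 active means inhibition above that plate's mean sample inhibition plus 3 SD, cut at about 26% in these data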;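 further: 0% = ATP-challenged DMSO wells and 100% = DMSO wells without ATP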
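Material – parental CHO cells · Reagent – ATP stimulus · Compound – single nominal dose of 5.6 µM per compound · Detection – Fluo-8 fluorescence · Read-out basis – percent inhibition of calcium signal · Controls – ATP-challenged DMSO wells low, unchallenged DMSO wells high · Repeats – no replicates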
OX1R antag-2: OX1R (human) antagonism. O43613. OX1R-expressing cells, FRET antagonist read-out. inhibition, % at 6.6 µM. 330,000 compounds, 1.8% hits. AID 485270; in the data active means inhibition mostly above about 38%, no sharp cut-off; inactive means mostly below about 40%;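 further: 0% = agonist challenge alone and 100% = reference antagonist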
* hit, by the source's call; . = not tested or not shown. The list is not random: actives were taken first. Their share in the collection is about 4.6%.

SMILES | TAAR1 agonist | TAAR1 antag | OX1R antag-1 | GPR7 antagonist | CHO parental Ca | OX1R antag-2
Cc1ccc2c(c1)N(CC(=O)Nc1ccccc1F)C(=O)C(C)O2 (stereo not given) | 11.4 | -14.9 | . | . | . | .
CC(C)NC(=O)CN1CCN(C(c2ccnc3ccccc23)c2nnnn2-c2ccc3c(c2)OCCO3)CC1 (stereo not given) | 3.5 | 1.1 | . | . | . | .
CN(C)S(=O)(=O)n1cnc(C(CCO)c2ncn(S(=O)(=O)N(C)C)c2CCCO)c1 (stereo not given) | 3.0 | 2.4 | -4.5 | . | -2.1 | 5.3
O=c1c2ccccc2sn1-c1cccc(Cl)c1 | 38.5* | 21.8 | . | . | . | .
COc1cccc(-c2cc(C(=O)Nc3cccc(O)c3)no2)c1 | 7.6 | 34.2 | 15.0 | -11.2 | -6.2 | 70.8*
CCOc1ccc(NC(=O)CCN2C(=O)C3CCCCC3C2=O)cc1OCC (stereo not given) | 1.1 | 5.2 | -28.0 | . | -21.3 | -1.9
O=S(=O)(NCc1cc(-c2ccc(Cl)cc2)no1)c1ccc(Cl)cc1 | 7.8 | 7.0 | 51.1* | -11.9 | 92.6* | 20.4
Cc1cccn2c(=O)c3cc(C(=O)NCCN4CCOCC4)c(=N)n(CCN4CCOCC4)c3nc12 | -2.8 | 7.2 | -0.6 | 6.2 | 1.3 | 53.1*
CSc1n[nH]c(-c2cccs2)n1 | -0.8 | 3.8 | . | . | . | .
COc1cc(CNCC(O)c2ccccc2)ccc1OCc1ccc(Cl)nc1 (stereo not given) | 39.2* | -10.6 | -15.1 | 6.1 | -21.6 | 5.3
CSc1cccc(NC(=O)C2CCCN(S(C)(=O)=O)C2)c1 (stereo not given) | 0.3 | -1.2 | . | . | . | .
CN1CCN(C(=O)c2ccc(Cl)c(S(=O)(=O)N3CCCCC3)c2)CC1 | 13.8 | 6.4 | -36.5 | -11.0 | -9.0 | -4.0
Cc1ccc(CNc2ncnc3cc(Cl)ccc23)cc1 | 0.4 | 16.3 | -16.4 | 9.3 | 35.4* | 31.4
CC(=O)N1CC(C)Sc2ccc(S(=O)(=O)NCCc3ccccc3)cc21 (stereo not given) | 43.6* | 32.9 | -23.0 | -0.8 | -6.4 | 26.4
Cc1ccc(N/N=C(\C#N)C(=N)N2CCCCC2)cc1 | 0.5 | 3.4 | -6.1 | -1.1 | -1.6 | 6.5
C[C@@H]1CN(c2ccc(N3CCNC[C@@H]3C)cc2C#N)C[C@H](C)O1 | 2.1 | -27.7 | . | . | . | .
CN(C)c1ccc(-c2ccnc3c2CC(C)(C(=O)NCC2CCOCC2)O3)cc1 (stereo not given) | -1.2 | 12.7 | . | . | . | .
c1ccc(-c2nc(-n3nc4ccccc4n3)nc3ccccc23)cc1 | 4.7 | 65.1* | -32.0 | -0.5 | -16.9 | 17.1
Cc1ccc(-c2csc(NC(=O)C3=NN(c4ccccc4)C(=O)CC3)n2)cc1 | 12.4 | 51.5* | -5.4 | 2.2 | 20.2 | 25.4
O=C(COc1ccc(-c2ccccc2)cc1)N/N=C/c1ccccc1Br | 0.3 | 16.8 | -35.3 | 6.5 | 1.3 | 20.6
C=CCNc1nc(-c2ccc(O)c(C(N)=O)c2)cs1 | 3.0 | -26.8 | -8.8 | 2.6 | 1.3 | 27.6
O=S1(=O)CCSC[C@@H](CNCc2ccco2)N1 | 1.3 | -0.5 | . | . | . | .
Cc1cccc2sc(N(CCN(C)C)C(=O)C3CCN(S(=O)(=O)c4cccs4)CC3)nc12 | 38.7* | 41.0 | -15.1 | . | -10.0 | 0.4
CCOC(=O)CN1C(=O)S/C(=C/c2ccc(C)o2)C1=O | 2.7 | 16.9 | -8.7 | 8.6 | -3.1 | 11.4
COc1ccc(NC(=O)CSc2nc3ccccc3nc2N2CCCC2)cc1Cl | 0.1 | -8.4 | -28.0 | -7.1 | -18.8 | 22.2
SMILES | TAAR1 agonist | TAAR1 antag | OX1R antag-1 | GPR7 antagonist | CHO parental Ca | OX1R antag-2
N#Cc1c(N2CCCC2)ccc(Br)c1Cl | 8.0 | -19.6 | -20.3 | 17.3* | -3.3 | 21.3
O=C1NC(=O)C(Cc2cccc(Oc3ccccc3)c2)S1 (stereo not given) | -0.4 | -21.7 | -14.3 | 4.8 | -4.9 | 44.0*
COc1cc(N/C(=C\C(=O)c2ccccc2)c2ccccc2)ccc1Cl | 0.9 | -9.6 | . | . | . | .
COC(=O)C[C@H]1CC[C@H](NC(=O)c2ccc(F)cc2)[C@@H](CO)O1 | 1.3 | -18.6 | . | . | . | .
O=[S@]1Oc2ccccc2-c2ccccc21 | 51.0* | 12.4 | 8.8 | . | -5.1 | 6.1
OCC1(CCc2ccccc2)CCN(Cc2cc(Cl)ccc2O)CC1 | 17.5 | -4.7 | -8.2 | 7.8 | -0.6 | 19.5
CCC(C(=O)NC(C)(C)C)n1c(-c2ccc(C)cc2)nc2ccccc21 (stereo not given) | -1.4 | 0.8 | . | . | . | .
CC(C)NS(=O)(=O)c1cccc2nsnc12 | 2.7 | -10.9 | -7.0 | -12.3 | -3.7 | 71.8*
CCN(CC)c1ccc(-c2nn3c(-c4ccccc4OC)nnc3s2)cc1 | . | . | 29.3 | 0.4 | 30.3* | 39.2*
CN1c2ccsc2C(O)=C(C(=S)Nc2ccc(F)c(Cl)c2)S1(=O)=O | 9.3 | 10.1 | -4.6 | 2.2 | -10.5 | 50.3*
CCOc1ccc2oc(C(=O)Nc3ccc(N4CCOCC4)cc3)c(C)c2c1 | 18.5 | 50.3* | -28.6 | -10.7 | -5.4 | 36.0
CN(C)S(=O)(=O)c1cccc(COC(=O)c2cccnc2Cl)c1 | 8.3 | -8.3 | 17.3 | 5.8 | 10.5 | 38.4
Cc1ccc(NC(=O)Cn2sc3nc(C)cc(C)c3c2=O)c(Cl)c1 | 25.0 | -10.8 | 25.0 | -15.5 | 46.4* | 4.4
COc1cc(-c2nc3ccccn3c2NCc2ccccc2)ccc1SC1CCCCC1 | . | . | -10.2 | . | 61.8* | 23.1
Cc1[nH]c2ccccc2c1CC(=O)Nc1ccc(Nc2cccnc2)c(-c2cc(F)cc(F)c2)c1 | 3.1 | 2.2 | . | . | . | .
O=C1NC[C@H](Cc2ccc(O)cc2)N(C[C@@H]2CCCN2C[C@H](Cc2ccc(O)cc2)N2C[C@H](Cc3ccccc3)N(CCc3ccccc3)C(=O)C2=O)C1=O | 0.8 | -35.0 | . | . | . | .
NS(=O)(=O)c1ccc(CCNc2ccn3nc(-c4cccc(C(F)(F)F)c4)cc3n2)cc1 | 21.5 | 60.8* | . | . | . | .
CC(=O)Nc1ccc(CN(C)c2c(C)nc3ccc(C(=O)N4CCN(c5ccccc5)CC4)cn23)cc1 | 10.6 | 13.2 | . | . | . | .
O=C(NCc1ccco1)c1cccc2c1C(=O)c1ccc(/C=C/c3ccccc3)cc1S2(=O)=O | 13.5 | 51.3* | 5.9 | . | -4.2 | 16.3
CCN(CC)C(=O)c1cccc(-c2csc(C(O)c3cccc(OC)c3)n2)c1 (stereo not given) | 5.1 | 22.6 | . | . | . | .
COc1cc(NC(=O)COc2cccc3c2OC(C)(C)C3)cc(OC)c1OC | 13.0 | 59.4* | 26.1 | . | 6.9 | 24.1
COC(=O)c1cc2c(c3c4cc(OC)ccc4n(S(=O)(=O)c4ccc(OC)cc4)c13)C(=O)N(Cc1ccc(N(C)C)cc1)C2 | -0.2 | -13.9 | . | . | . | .
COc1cccc(C(=O)C[n+]2cccc3cc(OC)ccc32)c1 | 4.0 | -10.9 | -17.0 | . | -13.2 | 34.0*

Screening results as filed in PubChem BioAssay.
